In ChEMBL document CHEMBL5385894, “The discovery of 12β-methyl-17-epi-18-nor-bile acids as potent and selective TGR5 agonists” (Eur J Med Chem, 2023):
Activity calls are given as the source filed them. The rule behind the calls is not given here.

Molecular target: T1, Bile acid receptor (Homo sapiens) (UniProt Q96RI1)
T1 sequence (whole entry): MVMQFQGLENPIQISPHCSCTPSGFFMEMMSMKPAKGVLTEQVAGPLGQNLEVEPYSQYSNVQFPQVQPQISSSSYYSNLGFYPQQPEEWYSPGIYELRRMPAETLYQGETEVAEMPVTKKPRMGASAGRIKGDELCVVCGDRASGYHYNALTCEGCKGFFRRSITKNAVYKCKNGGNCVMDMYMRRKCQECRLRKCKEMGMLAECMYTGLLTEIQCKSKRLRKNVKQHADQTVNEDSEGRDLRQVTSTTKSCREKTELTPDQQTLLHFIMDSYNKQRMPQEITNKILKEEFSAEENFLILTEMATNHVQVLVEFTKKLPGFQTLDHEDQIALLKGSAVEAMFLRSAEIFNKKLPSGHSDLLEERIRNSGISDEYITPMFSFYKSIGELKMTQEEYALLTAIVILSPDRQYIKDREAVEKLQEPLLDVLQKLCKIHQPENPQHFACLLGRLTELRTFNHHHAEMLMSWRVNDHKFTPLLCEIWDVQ
Experiment: Agonist activity at FXR (unknown origin) at 10 uM relative to control
Conditions: not given
Outline: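 Nuclear hormone receptor (NHR) transactivation screen at FXR run by Eurofins DiscoverX; test agents at 10 µM.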

Activity [%] | Structure (SMILES)
23 | CC[C@H]1[C@@H](O)[C@H]2[C@@H]3CC[C@@H]([C@H](C)CCCC(=O)O)[C@H]3[C@H](C)C[C@@H]2[C@@]2(C)CC[C@@H](O)C[C@@H]12
31 | CC[C@H]1[C@@H](O)[C@H]2[C@@H]3CC[C@@H]([C@H](C)CCC(=O)O)[C@H]3[C@H](C)C[C@@H]2[C@@]2(C)CC[C@@H](O)C[C@@H]12

Molecular target: T2, G-protein coupled bile acid receptor 1 (Homo sapiens, UniProt Q8TDU6)
T2 sequence (Q8TDU6 whole entry): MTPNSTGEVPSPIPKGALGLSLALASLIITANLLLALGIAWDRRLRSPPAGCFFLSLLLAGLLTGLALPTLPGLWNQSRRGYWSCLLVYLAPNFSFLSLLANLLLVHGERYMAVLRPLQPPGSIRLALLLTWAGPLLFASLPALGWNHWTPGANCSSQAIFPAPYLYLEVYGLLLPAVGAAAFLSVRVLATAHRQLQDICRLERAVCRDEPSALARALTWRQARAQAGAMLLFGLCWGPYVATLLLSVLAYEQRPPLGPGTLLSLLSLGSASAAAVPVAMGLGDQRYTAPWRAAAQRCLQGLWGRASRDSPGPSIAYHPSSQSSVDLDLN
Experiment: Agonist activity at human TGR5 expressed in HEK293 cells incubated for 30 mins by SEAP reporter gene based assay
Type: functional, cell-based
Conditions: not given
Outline: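 Human TGR5 reverse-transfected 293T/17 cells in serum-free stimulation medium with 1% DMSO received a concentration series in triplicate, 30 min at bench then 7 h at 37 °C, 5% CO2. SEAP luminescence was read after heat inactivation at 65 °C. Response is % of 10 µM LCA, fitted by four-parameter unconstrained nonlinear regression to give EC50. Mean ± SD of three independent experiments.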

EC50 [nM] | Structure (SMILES)
5200 | CC[C@H]1[C@@H](O)[C@H]2[C@@H]3CC[C@H]([C@H](C)CCC(=O)NCCS(=O)(=O)O)[C@H]3[C@H](C)C[C@@H]2[C@@]2(C)CC[C@@H](O)C[C@@H]12
310 | CC[C@H]1[C@@H](O)[C@H]2[C@@H]3CC[C@@H]([C@H](C)CCC(=O)NCCS(=O)(=O)O)[C@H]3[C@H](C)C[C@@H]2[C@@]2(C)CC[C@@H](O)C[C@@H]12
270 | CC[C@H]1[C@@H](O)[C@H]2[C@@H]3CC[C@@H]([C@H](C)CCCC(=O)NCCS(=O)(=O)O)[C@H]3[C@H](C)C[C@@H]2[C@@]2(C)CC[C@@H](O)C[C@@H]12

Molecular target: T3, G-protein coupled bile acid receptor 1 (Homo sapiens) (UniProt Q8TDU6)
T3 sequence (whole entry): T2 sequence (Q8TDU6 whole entry)
Experiment: Agonist activity at human TGR5 expressed in HEK293 cells at 10 uM incubated for 30 mins by SEAP reporter gene based assay relative to control
Type: functional, cell-based
Conditions: not given
Outline: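 293T/17 cells reverse-transfected with human TGR5 on reporter strips (3.8 × 10^4 cells/well, 20 h), then moved to serum-free DMEM stimulation medium with 1% DMSO. Compound at 10 µM in triplicate, 30 min on the bench, then 7 h at 37 °C. Medium heated 65 °C 30 min, SEAP substrate added, luminescence read. Efficacy is basal-subtracted RLU as % of 10 µM LCA. Mean ± SD of ≥2 independent experiments.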

Structure (SMILES) | Activity
C[C@@H]1C[C@H]2[C@H]([C@@H]3CC[C@@H]([C@H](C)C(=O)O)[C@H]31)[C@H](O)C[C@@H]1C[C@H](O)CC[C@@]12C | 4%
C[C@H](CC(=O)O)[C@@H]1CC[C@@H]2[C@@H]1[C@H](C)C[C@H]1[C@H]2[C@H](O)C[C@@H]2C[C@H](O)CC[C@@]21C | 4%
C[C@H](CC(=O)NCCS(=O)(=O)O)[C@@H]1CC[C@@H]2[C@@H]1[C@H](C)C[C@H]1[C@H]2[C@H](O)C[C@@H]2C[C@H](O)CC[C@@]21C | 7%
CC[C@H]1[C@@H](O)[C@H]2[C@@H]3CC[C@H]([C@H](C)CC(=O)NCCS(=O)(=O)O)[C@H]3[C@H](C)C[C@@H]2[C@@]2(C)CC[C@@H](O)C[C@@H]12 | inactive
C[C@H](CCC(=O)O)[C@H]1CC[C@@H]2[C@@H]1[C@H](C)C[C@H]1[C@H]2[C@H](O)C[C@@H]2C[C@H](O)CC[C@@]21C | inactive
C[C@H](CCCC(=O)O)[C@H]1CC[C@@H]2[C@@H]1[C@H](C)C[C@H]1[C@H]2[C@H](O)C[C@@H]2C[C@H](O)CC[C@@]21C | inactive
C[C@H](CCCC(=O)O)[C@@H]1CC[C@@H]2[C@@H]1[C@H](C)C[C@H]1[C@H]2[C@H](O)C[C@@H]2C[C@H](O)CC[C@@]21C | 26%
CC[C@H]1[C@@H](O)[C@H]2[C@@H]3CC[C@H]([C@H](C)CCCC(=O)NCCS(=O)(=O)O)[C@H]3[C@H](C)C[C@@H]2[C@@]2(C)CC[C@@H](O)C[C@@H]12 | inactive
C[C@H](CCCCC(=O)O)[C@H]1CC[C@@H]2[C@@H]1[C@H](C)C[C@H]1[C@H]2[C@H](O)C[C@@H]2C[C@H](O)CC[C@@]21C | inactive

The remaining lines, values ahead:

Activity | Structure (SMILES)
33% | CC[C@H]1[C@@H](O)[C@H]2[C@@H]3CC[C@H]([C@H](C)CCC(=O)O)[C@H]3[C@H](C)C[C@@H]2[C@@]2(C)CC[C@@H](O)C[C@@H]12
10% | CC[C@H]1[C@@H](O)[C@H]2[C@@H]3CC[C@@H]([C@H](C)C(=O)O)[C@H]3[C@H](C)C[C@@H]2[C@@]2(C)CC[C@@H](O)C[C@@H]12
11% | CC[C@H]1[C@@H](O)[C@H]2[C@@H]3CC[C@H]([C@H](C)CC(=O)O)[C@H]3[C@H](C)C[C@@H]2[C@@]2(C)CC[C@@H](O)C[C@@H]12

Same assay, conditions: filed as agonist

Structure (SMILES) | Activity [%]
C[C@H](CCCC(=O)NCCS(=O)(=O)O)[C@@H]1CC[C@@H]2[C@@H]1[C@H](C)C[C@H]1[C@H]2[C@H](O)C[C@@H]2C[C@H](O)CC[C@@]21C | 62
CC[C@H]1[C@@H](O)[C@H]2[C@@H]3CC[C@@H]([C@H](C)CC(=O)NCCS(=O)(=O)O)[C@H]3[C@H](C)C[C@@H]2[C@@]2(C)CC[C@@H](O)C[C@@H]12 | 42
C[C@@H]1C[C@H]2[C@H]([C@@H]3CC[C@@H]([C@H](C)C(=O)NCCS(=O)(=O)O)[C@H]31)[C@H](O)C[C@@H]1C[C@H](O)CC[C@@]12C | 56
CC[C@H]1[C@@H](O)[C@H]2[C@@H]3CC[C@@H]([C@H](C)C(=O)NCCS(=O)(=O)O)[C@H]3[C@H](C)C[C@@H]2[C@@]2(C)CC[C@@H](O)C[C@@H]12 | 61
C[C@H](CCC(=O)NCCS(=O)(=O)O)[C@@H]1CC[C@@H]2[C@@H]1[C@H](C)C[C@H]1[C@H]2[C@H](O)C[C@@H]2C[C@H](O)CC[C@@]21C | 61
C[C@H](CCCCC(=O)O)[C@@H]1CC[C@@H]2[C@@H]1[C@H](C)C[C@H]1[C@H]2[C@H](O)C[C@@H]2C[C@H](O)CC[C@@]21C | 43
CC[C@H]1[C@@H](O)[C@H]2[C@@H]3CC[C@@H]([C@H](C)CCCC(=O)NCCS(=O)(=O)O)[C@H]3[C@H](C)C[C@@H]2[C@@]2(C)CC[C@@H](O)C[C@@H]12 | 99

Other lines, results leading:

Activity [%] | Structure (SMILES)
42 | CC[C@H]1[C@@H](O)[C@H]2[C@@H]3CC[C@@H]([C@H](C)CC(=O)O)[C@H]3[C@H](C)C[C@@H]2[C@@]2(C)CC[C@@H](O)C[C@@H]12
99 | CC[C@H]1[C@@H](O)[C@H]2[C@@H]3CC[C@H]([C@H](C)CCC(=O)NCCS(=O)(=O)O)[C@H]3[C@H](C)C[C@@H]2[C@@]2(C)CC[C@@H](O)C[C@@H]12
54 | CC[C@H]1[C@@H](O)[C@H]2[C@@H]3CC[C@H]([C@H](C)CCCC(=O)O)[C@H]3[C@H](C)C[C@@H]2[C@@]2(C)CC[C@@H](O)C[C@@H]12
69 | CC[C@H]1[C@@H](O)[C@H]2[C@@H]3CC[C@@H]([C@H](C)CCCC(=O)O)[C@H]3[C@H](C)C[C@@H]2[C@@]2(C)CC[C@@H](O)C[C@@H]12
99 | CC[C@H]1[C@@H](O)[C@H]2[C@@H]3CC[C@@H]([C@H](C)CCC(=O)NCCS(=O)(=O)O)[C@H]3[C@H](C)C[C@@H]2[C@@]2(C)CC[C@@H](O)C[C@@H]12
62 | CC[C@H]1[C@@H](O)[C@H]2[C@@H]3CC[C@@H]([C@H](C)CCC(=O)O)[C@H]3[C@H](C)C[C@@H]2[C@@]2(C)CC[C@@H](O)C[C@@H]12
